# Laboratory results: the RNAGym collection of RNA variant scans (doi:10.1002/anie.201605470)
# B1: Osa-1-4 twister ribozyme (parent)
# chain: CCGCCUAACACUGCCAAUGCCGGUCCCAAGCCCGGAUAAAAGUGGAGGGGGCGG
# Variants of: B1
# Experiment: self-cleavage, relative activity (ratio to wild type); higher = more cleavage; co-transcriptional
# Method in brief: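 A DNA template for a 54-nucleotide Oryza sativa twister ribozyme was synthesised with 97 % wild-type base and 1 % of each other base at the 48 positions downstream of the cleavage site. It was transcribed in vitro for 2 h at 37 °C, allowing co-transcriptional self-cleavage, then reverse-transcribed with a template-switching oligonucleotide, PCR-amplified and deep-sequenced. Cleavage status was scored from reads with or without upstream sequence. Relative activity is fraction cleaved normalised to wild type.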
row,Variant,self-cleavage
1,G51U G54A,0.25
2,G51U G54U,0.4
3,G51U G54C,0.51
4,C52G,1.01
5,C52U,1.03
6,C52A,1.02
7,G51C,0.17
8,G51U,0.44
9,G51A,0.77
10,G53A U37G,0.97
11,G53A U37C,0.97
12,G53A U37A,0.57
13,G50U U43A,0.92
14,G50U U43C,0.68
15,G50U U43G,0.71
16,G53C U37G,0.15
17,G53C U37C,0.11
18,G53C U37A,0.06
19,G53C G54C,0.08
20,G53C G54A,0.1
21,G53C G54U,0.25
22,C52G G13U,0.06
23,C52G G13C,0.07
24,C52G G13A,0.12

row,Variant,self-cleavage
1,G53C,0.13
2,G53A,0.93
3,G53U,0.56
4,G51A U24C,0.08
5,G51A U24A,0.08
6,G51A U24G,0.02
7,G51C G54C,0.34
8,G51C G54U,0.12
9,G51C G54A,0.09
10,C52G G53U,0.44
11,C52G G53C,0.24
12,C52G G53A,0.57
13,C52U G54C,0.94
14,C52U G54A,0.98
15,C52U G54U,1.03
16,C52G G34U,0.42
17,C52G G34A,0.77
18,C52G G34C,0.17
19,C52A G30C,0.06
20,C52A G30U,0.04
21,C52A G30A,0.04
22,G53A G54C,0.66
23,G53A G54U,0.79
24,G53A G54A,0.62

row,Variant,self-cleavage
1,C52U U43C,0.62
2,C52U U43A,1
3,C52U U43G,0.88
4,C52A U43A,0.85
5,C52A U43G,0.37
6,C52A U43C,0.5
7,C52A U12A,0.71
8,C52A U12G,0.18
9,C52A U12C,0.48
10,G53C U43G,0.07
11,G53C U43A,0.08
12,G53C U43C,0.07
13,G51A U43G,0.1
14,G51A U43A,0.25
15,G51A U43C,0.2
16,G53A U12C,0.37
17,G53A U12G,0.18
18,G53A U12A,0.28
19,C52U U12C,0.65
20,C52U U12A,0.99
21,C52U U12G,0.78
22,G51U U37C,0.51
23,G51U U37A,0.15
24,G51U U37G,0.4

row,Variant,self-cleavage
1,C52A G22C,0.07
2,C52A G22U,0.17
3,C52A G22A,0.71
4,G53A U24C,0.08
5,G53A U24G,0.03
6,G53A U24A,0.09
7,C52U U24C,0.56
8,C52U U24G,0.03
9,C52U U24A,0.33
10,C52A G34C,0.21
11,C52A G34A,0.65
12,C52A G34U,0.39
13,C52G U43C,0.55
14,C52G U43A,0.9
15,C52G U43G,0.65
16,G53C U24C,0.03
17,G53C U24G,0.01
18,G53C U24A,0.04
19,C52G G23U,0.14
20,C52G G23C,0.09
21,C52G G23A,0.28
22,G53A U18A,0.8
23,G53A U18C,0.83
24,G53A U18G,0.65

row,Variant,self-cleavage
1,C52G G54A,0.81
2,C52G G54C,0.91
3,C52G G54U,0.97
4,C52G G44C,0.9
5,C52G G44A,0.98
6,C52G G44U,0.9
7,G51C G53A,0.07
8,G51C G53C,0.04
9,G51C G53U,0.06
10,C52U G35C,0.63
11,C52U G35U,0.99
12,C52U G35A,0.96
13,C52U G22A,0.91
14,C52U G22U,0.88
15,C52U G22C,0.17
16,C52U G47U,0.4
17,C52U G47A,0.45
18,C52U G47C,0.12
19,G51A U12C,0.22
20,G51A U12A,0.22
21,G51A U12G,0.07
22,C52A G19U,0.2
23,C52A G19C,0.08
24,C52A G19A,0.42

row,Variant,self-cleavage
1,C52G U24C,0.22
2,C52G U24A,0.23
3,C52G U24G,0.06
4,C52A G50U,0.25
5,C52A G50A,0.69
6,C52A G50C,0.14
7,C52A G53A,0.92
8,C52A G53U,0.8
9,C52A G53C,0.5
10,C52A G23A,0.17
11,C52A G23U,0.09
12,C52A G23C,0.06
13,C52G G45U,0.14
14,C52G G45A,0.27
15,C52G G45C,0.1
16,C52A G45C,0.07
17,C52A G45U,0.1
18,C52A G45A,0.26
19,G51A U37G,0.78
20,G51A U37A,0.39
21,G51A U37C,0.82
22,C52A C9G,0.8
23,C52A C9U,0.82
24,C52A C9A,0.55

row,Variant,self-cleavage
1,G50U U24G,0.02
2,G50U U24A,0.13
3,G50U U24C,0.28
4,C52U G23A,0.68
5,C52U G23U,0.25
6,C52U G23C,0.06
7,C52A G44U,0.93
8,C52A G44C,0.96
9,C52A G44A,0.98
10,G53C U18G,0.14
11,G53C U18A,0.09
12,G53C U18C,0.1
13,C52U U37C,1.07
14,C52U U37G,1.06
15,C52U U37A,0.84
16,C52U G53A,1
17,C52U G53U,0.9
18,C52U G53C,0.17
19,G51U U12C,0.08
20,G51U U12G,0.05
21,G51U U12A,0.09
22,C52G G47C,0.11
23,C52G G47A,0.28
